This passage reports IC50 and selectivity ratio results from ChEMBL document CHEMBL1138539, “Synthesis of new 2-(5-substituted-3-phenyl-2-pyrazolinyl)-1,3-thiazolino[5,4-b]quinoxaline derivatives and evaluation of their antiamoebic activity” (Eur J Med Chem, 2009).

The nature of series [1]: Cytotoxicity against human kidney epithelial cells after 44 hrs by MTT assay. The class given is ADME, cell-based. Particulars: Epithelial cell. For orientation: Tetrazolium assays rely on reduction of a dye to a coloured formazan, in cell work by metabolically active cells.
The test system of series [2] is Entamoeba histolytica. Briefly: Antiamnesic activity against Entamoeba histolytica HM-1:IMSS after 72 hrs by trypan blue exclusion method. It is filed as functional, organism-based. In short, it runs like this:
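Trophozoites grown in TYIS-33 medium and tested by microdilution; amoebae counted by haemocytometer, viability confirmed by trypan blue exclusion. Compounds in DMSO (1 mg/ml stock), two-fold serial dilutions, with medium blanks and untreated controls. After incubation, wells washed in warm 0.9% NaCl, methanol-fixed, eosin-stained, dye released in 0.1 N NaOH, OD 490 nm. IC50 from linear regression of % inhibition versus log dose.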

Series [3] is described as follows: Safety index, ratio of IC50 for human kidney epithelial cells to IC50 for Entamoeba histolytica HM-1:IMSS.
In series [4] the test system is Entamoeba histolytica. Briefly: Antiamoebic activity against Entamoeba histolytica HM-1:IMSS after 72 hrs by microdilution method. For orientation: Dilution methods test growth across graded concentrations, often in twofold steps.

For the compound `CCc1ccccc1C1CC(c2ccccc2)=NN1c1nc2nc3ccccc3nc2s1` (stereo not given), the 50% inhibitory concentration (IC50) (in general, the concentration that gives 50% inhibition) in series [1] is greater than 50 µM; in series [2], 1.49 µM. In addition, in series [3] (human kidney epithelial cells), the selectivity ratio is greater than 33.5.
Take `O=C(/C=C/c1ccccc1Cl)c1ccccc1`: the concentration for half-maximal inhibition (IC50) in series [1] was greater than 50 µM; in series [4] it was 2.6 µM. Moreover, the selectivity ratio in series [3] (human kidney epithelial cells) was greater than 19.2.
The matching figures for `CC(C)c1ccccc1C1CC(c2ccccc2)=NN1C(N)=S` (stereo not given): greater than 50 µM, 0.23 µM and greater than 217.
The matching figures for `Clc1cccc(C2CC(c3ccccc3)=NN2c2nc3nc4ccccc4nc3s2)c1Cl` (stereo not given): greater than 50 µM, 0.89 µM and greater than 56.2.
The matching figures for `Cc1cc(C)c(C2CC(c3ccccc3)=NN2C(N)=S)c(C)c1` (stereo not given): greater than 50 µM, 4.37 µM and greater than 11.4.
Take `CCc1ccccc1/C=C/C(=O)c1ccccc1`: the figures for the half-inhibitory concentration (IC50) in series [1] and in series [2] were greater than 50 µM and 1.79 µM, respectively. Also, the selectivity ratio in series [3] (human kidney epithelial cells) is greater than 27.9.
Consider `Cc1cc(C)c(/C=C/C(=O)c2ccccc2)c(C)c1`, for which the concentration for half-maximal inhibition (IC50) in series [1] was greater than 50 µM; in series [4], 1.41 µM. Besides, the selectivity ratio in series [3] (human kidney epithelial cells) is greater than 35.5.
As for `CC(C)c1ccccc1/C=C/C(=O)c1ccccc1`, the IC50 in series [1] is greater than 46 µM; in series [2], 3.48 µM. Besides, the selectivity ratio in series [3] (human kidney epithelial cells) was greater than 13.2.
The matching figures for `NC(=S)N1N=C(c2ccccc2)CC1c1ccccc1` (stereo not given): greater than 50 µM, 1.61 µM and greater than 31.1.
The matching figures for `CCc1ccccc1C1CC(c2ccccc2)=NN1C(N)=S` (stereo not given): greater than 50 µM, 1.61 µM and greater than 31.1.
As to `c1ccc(C2=NN(c3nc4nc5ccccc5nc4s3)C(c3ccccc3)C2)cc1` (stereo not given), the IC50 was greater than 50 µM in series [1] and 1.49 µM in series [2]. Also, the selectivity ratio in series [3] (human kidney epithelial cells) is greater than 33.5.
In the case of `O=C(/C=C/c1ccc(Cl)c(Cl)c1)c1ccccc1`, the results for the IC50 in series [1] and in series [4] were greater than 50 µM and 2.01 µM, respectively. In addition, the selectivity ratio in series [3] (human kidney epithelial cells) is greater than 24.9.
The matching figures for `Clc1ccccc1C1CC(c2ccccc2)=NN1c1nc2nc3ccccc3nc2s1` (stereo not given): greater than 50 µM, 1.9 µM and greater than 26.3.
For the compound `NC(=S)N1N=C(c2ccccc2)CC1c1ccccc1Cl` (stereo not given), the half-inhibitory concentration (IC50) was greater than 50 µM in series [1] and 2.23 µM in series [4]. The selectivity ratio in series [3] (human kidney epithelial cells) was greater than 22.4.
For the compound `Cc1ncc([N+](=O)[O-])n1CCO` [METRONIDAZOLE], the IC50 in series [1] was greater than 100 µM; in series [4], 1.8 µM. In series [3] (epithelial cell), the selectivity ratio was greater than 55.6.
Regarding `Cc1cc(C)c(C2CC(c3ccccc3)=NN2c2nc3nc4ccccc4nc3s2)c(C)c1` (stereo not given), the figures for the IC50 in series [1] and in series [4] were greater than 35 µM and 3.2 µM, respectively. For the same compound, the selectivity ratio in series [3] (human kidney epithelial cells) is greater than 10.8.
On to `O=C(/C=C/c1ccccc1)c1ccccc1` [CHALCONE], for which the half-inhibitory concentration (IC50) is greater than 50 µM in series [1] and 1.7 µM in series [2]. The selectivity ratio in series [3] (human kidney epithelial cells) was greater than 29.4.
The matching figures for `c1ccc(C2=NN(c3nc4nc5ccccc5nc4s3)C(c3c[nH]c4ccccc34)C2)cc1` (stereo not given): greater than 18 µM, 1.29 µM and greater than 14.
The matching figures for `NC(=S)N1N=C(c2ccccc2)CC1c1c[nH]c2ccccc12` (stereo not given): greater than 54 µM, 1.77 µM and greater than 30.5.
As for `Cc1ccc(C2CC(c3ccccc3)=NN2c2nc3nc4ccccc4nc3s2)cc1` (stereo not given), the IC50 in series [1] was greater than 14 µM; in series [2] (in the assay text read “Antiamoebic” for “Antiamnesic”) it was 0.3 µM. The selectivity ratio in series [3] (human kidney epithelial cells) is greater than 46.4.
With `O=C(/C=C/c1c[nH]c2ccccc12)c1ccccc1`, the results for the IC50 in series [1] and in series [2] were greater than 44 µM and 1.8 µM, respectively. The selectivity ratio in series [3] (human kidney epithelial cells) is greater than 24.4.
Take `CC(C)c1ccccc1C1CC(c2ccccc2)=NN1c1nc2nc3ccccc3nc2s1` (stereo not given): the half-maximal inhibitory concentration (IC50) is greater than 50 µM in series [1] and 0.17 µM in series [4]. The selectivity ratio in series [3] (human kidney epithelial cells) is greater than 294.
Regarding `Cc1ccc(/C=C/C(=O)c2ccccc2)cc1`, the 50% inhibitory concentration (IC50) in series [2] was 2.12 µM.
In the case of `Cc1ccc(C2CC(c3ccccc3)=NN2C(N)=S)cc1` (stereo not given), the IC50 was greater than 50 µM in series [1] and 1.58 µM in series [2]. Besides, the selectivity ratio in series [3] (human kidney epithelial cells) is greater than 31.7.
